Experimental data taken from publication PMC4245983 (Biochemistry, 2014).
“Also recorded” adds a separate entry of the source.

Columns and labels:
HscA386 [1] = test: 2D 1H-15N TROSY-HSQC linker peptide binding to HscA386; design: species or system Escherichia coli; conditions: 0.2 mM [U-15N]HscA386, 3 mM linker peptide (15-fold molar excess), TED buffer, 900 MHz
HscA386 [2] = test: Steady-state ATPase assay of HscA386; format: biochemical, Escherichia coli; conditions: for effect on ATPase activity of HscA386 by linker peptide: 5–500 μM linker peptide, 1 μM HscA386, HMKD with 10% DMSO; for effect on ATPase activity of HscA386: 50:1 molar ratio (50 μM HscB or IscU), 25 °C, n = 3
[3] = Solubility of linker peptide; format: physicochemical; conditions: TED buffer pH 7.5 without DMSO, upper limit concentration of 3 mM
HscA395 = test: Steady-state ATPase assay of HscA395 with HscB or IscU; format: biochemical, Escherichia coli; conditions: 50:1 molar ratio (50 μM HscB or IscU), 25 °C, n = 3
Method in brief: (§1)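 HscB or IscU (50-fold molar excess, 50 μM) was added to 1 μM HscA variant (full-length WT or NBD construct). Reactions used HMKD buffer pH 7.3 with 1 mM ATP at 25 °C. Phosphate release was monitored continuously by EnzChek coupled assay at 360 nm, calibrated with a Pi standard curve. Three or more replicates.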

WT HscA [4] = conditions: J-domain interactions; cited from earlier work
IscU = conditions: cited from earlier work
HscA389 = test: Steady-state ATPase assay of HscA389 with HscB or IscU; format: biochemical, Escherichia coli; conditions: 50:1 molar ratio (50 μM HscB or IscU), 25 °C, n = 3
Method in brief: as §1

WT HscA [5] = test: Steady-state ATPase assay of WT HscA with HscB or IscU; format: biochemical, Escherichia coli; conditions: for effect on ATPase activity of WT HscA: 50-fold molar excess of HscB or IscU, 25 °C, n = 3
Method in brief: as §1

HscA386(T212V) = test: 2D 1H-15N TROSY-HSQC nucleotide binding to HscA386; design: species or system Escherichia coli; conditions: TED buffer lacking Mg2+, pH 7.5, 10 mM ATP
Method in brief: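 0.3 mM [U-15N]-labelled NBD construct (expressed in Rosetta Blue DE3 in M9 medium with 1 g/L 15NH4Cl, 0.4 mM IPTG, 4 h). Solvent was TED buffer with 7% D2O and 0.02% sodium azide. 2D 1H–15N TROSY-HSQC spectra were taken without nucleotide and with 10 mM ATP at 25 °C, 800 MHz, and compared.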

HscA [6] = test: ATPase activity as a function of ATP concentration; format: biochemical, Escherichia coli; conditions: for Vmax from Michaelis-Menten fit: 2–1000 μM ATP, 1 μM HscA, HMKD pH 7.3, 25 °C, n = 3; for apparent ATP binding affinity, comparison of HscA386 and HscA395: from Km comparison
Method in brief: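 NBD constructs (stop codons at residue 387 or 396; DEAE then Superdex 75 purification) were used at 1 μM in HMKD (50 mM HEPES pH 7.3, 150 mM KCl, 10 mM MgCl2, 1 mM DTT), 25 °C. ATP was 2, 4, 10, 40, 100 and 1000 μM. Pi release was monitored continuously by EnzChek coupled assay at 360 nm against a Pi standard curve. Means of three replicates were fit by nonlinear Michaelis–Menten regression for Km and Vmax.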

HscA [7] = test: Steady-state ATPase assay of HscA variants; format: biochemical, Escherichia coli; conditions: for fold increase in ATPase activity vs HscA386 / fold increase in ATPase activity vs WT HscA: 1 μM HscA, 1 mM ATP, HMKD pH 7.3, 25 °C; for fold increase in ATPase activity vs HscA386: relative to HscA386; for fold increase in ATPase activity vs WT HscA: relative to WT HscA
Method in brief: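 Steady-state hydrolysis at 25 °C in HMKD (50 mM HEPES pH 7.3, 150 mM KCl, 10 mM MgCl2, 1 mM DTT) with 1 μM HscA variant and 1 mM ATP. Pi release was followed continuously by EnzChek enzyme-coupled assay at 360 nm and converted via a Pi standard curve to min–1. Three or more replicates. Linker peptide was dissolved in HMKD with 10% DMSO and added at 5–500 μM final.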

[8] = Differential scanning fluorimetry; format: physicochemical; conditions: relative to HscA386
Method in brief: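 2 μM protein in 5 mM HEPES pH 7.3, 10 mM MgCl2, 10 mM KCl with 10 μM SYPRO orange, in triplicate. Heated 15–99 °C in a real-time PCR instrument; excitation 492 nm, emission 610 nm. Tm was taken where the first derivative of fluorescence reached its minimum.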

In the case of LLLDVIPLS [linker peptide], the “binding of linker peptide to HscA386 (chemical shift perturbation)” value (HscA386 [1]) is reported as “widespread chemical shift perturbations, including distinct broadening of some signals; also recorded: relatively weaker binding interactions; also recorded: weakly binding”, the “binding of linker peptide to HscA386 (chemical shift perturbation)” value (HscA386 [1]; listed as synthetic peptide) is reported as “widespread NMR chemical shift perturbations indicative of a binding interaction” and the “effect on ATPase activity of HscA386 by linker peptide” value (HscA386 [2]) is reported as “A concentration dependence was observed”. For the same molecule, the “effect on ATPase activity of HscA386 by linker peptide” value (HscA386 [2]; listed as synthetic peptide) was “stimulated its ATPase activity” and the “solubility of linker peptide in TED buffer” value [3] was “partially dissolved”.

In the case of HscB: Hsp40-type cochaperone of HscA, the “effect on ATPase activity of HscA395” value (HscA395) is given as “not affected; also recorded: did not elicit any stimulation of ATPase activity; also recorded: neither the isolated NBD (HscA386) nor the NBD with a full interdomain liker (HscA395) was receptive to ATPase stimulation”, the “HscB-mediated activation of full-length HscA ATPase activity” value (WT HscA [4]) is given as “sensitive to HscB-mediated activation of ATPase activity” and the “preferential binding to conformational state of IscU” value (IscU) is given as “binds preferentially to the S-state”. The “effect on ATPase activity of HscA386” value (HscA386 [2]) was “not affected; also recorded: did not elicit any stimulation of ATPase activity; also recorded: neither the isolated NBD (HscA386) nor the NBD with a full interdomain liker (HscA395) was receptive to ATPase stimulation”, the “effect on ATPase activity of HscA389” value (HscA389) was “not affected; also recorded: did not elicit any stimulation of ATPase activity” and the “fold increase in ATPase activity of WT HscA” value (WT HscA [5]; 1 μM WT HscA with 50 μM HscB) was 8 factor. For the same molecule, the “effect on ATPase activity of WT HscA” value (WT HscA [5]) was “enhanced”.

In the case of “IscU: scaffold protein, substrate of HscA”, the “effect on ATPase activity of HscA395” value (HscA395) is reported as “no effect on the ATPase activities of any of the NBD variants; also recorded: not affected”, the “effect on ATPase activity of HscA386” value (HscA386 [2]) is reported as “no effect on the ATPase activities of any of the NBD variants; also recorded: not affected” and the “effect on ATPase activity of HscA389” value (HscA389) is reported as “no effect on the ATPase activities of any of the NBD variants; also recorded: not affected”. The “effect on ATPase activity of WT HscA” value (WT HscA [5]) was “enhanced”.

In the case of `Nc1ncnc2c1ncn2[C@@H]1O[C@H](COP(=O)(O)OP(=O)(O)OP(=O)(O)O)[C@@H](O)[C@H]1O` [ATP], the “ATP binding in the absence of Mg2+ (TROSY-HSQC)” value (HscA386(T212V)) is reported as “nearly superimposable”.

For “HscA386: isolated nucleotide-binding domain (NBD) of HscA”, the “Vmax from Michaelis-Menten fit” value (HscA [6]) was 0.039 ± 0.001 min^–1 and the “apparent ATP binding affinity, comparison of HscA386 and HscA395” value (HscA [6]) was “equivalent; also recorded: identical within experimental error”.

For “HscA389: NBD of HscA containing a short (three-amino acid) linker peptide, LLL motif”, the “fold increase in ATPase activity vs HscA386” value (HscA [7]) was 7 fold and the “fold increase in ATPase activity vs WT HscA” value (HscA [7]) was 9 fold.

With “HscA395: NBD of HscA containing the full-length (nine-amino acid) linker peptide” the “fold increase in ATPase activity vs HscA386” value (HscA [7]) was 13 fold, the “fold increase in ATPase activity vs WT HscA” value (HscA [7]) was 17 fold and the “fold faster ATP hydrolysis than HscA386 in the presence of linker peptide” value (HscA [7]; relative to HscA386 + 500 μM linker peptide) was 3 fold. For the same molecule, the “Vmax from Michaelis-Menten fit” value (HscA [6]) was 0.446 ± 0.016 min^–1, the “apparent ATP binding affinity, comparison of HscA386 and HscA395” value (HscA [6]) was “equivalent; also recorded: identical within experimental error” and the “basal thermostability vs HscA386” value [8] was “higher than those of HscA386; also recorded: increases basal thermostability in comparison to that of HscA386”.
